Screens: PubChem, several laboratories
Mac1 fbg enh = enhancers of human CD11b/CD18 binding to fibrinogen; K562 CD11b/CD18 adhesion to fibrinogen, ATPlite luminescence; activation, % at 10 µM; hit rate 0.07% among 93,000; AID 1499;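 active = 10 µM primary screen giving 50% or more activity, confirmed by 40% or more on retest at that dose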
CD11b adhes inh = inhibitors of human CD11b/CD18 binding to fibrinogen. P05107+P11215. AID 1497. inhibition, % at 10 µM. hit rate 0.54% among 93,000. K562 CD11b/CD18 adhesion to fibrinogen, ATPlite luminescence; Mn2+ added to activate the integrin;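 active = primary inhibition of 50% or more at 10 µM, then 40% or more on retest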
Phagocyt inh = macrophage phagocytosis inhibition; J774A.1 macrophage IgG-bead phagocytosis, imaging; hit rate 0.07% among 110,000; inhibition, % at 5 µM;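 active = inhibition above the mean of the plate negative controls plus 5 SD, cut at about 13% in these data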;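 note: phagocytic index as fraction of beads internalized from green versus red external bead signal; plate controls were DMSO negative control for no effect and cytochalasin-D positive control for full effect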
EphB4 antag = blocks human EphB4 binding to ephrin-B2; hit rate 0.15% among 97,000; P54760; EphB4 LBD / TNYL-RAW-Alexa532 peptide, fluorescence polarization; inhibition, % at 7 µM;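 active = inhibition above the screen-wide mean inhibition plus 3 SD, cut at about 15% in these data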;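 note: 0% = DMSO wells and 100% = excess unlabeled TNYL-RAW peptide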
Target sequence (P54760 whole entry, looked up, the tested form may be a part): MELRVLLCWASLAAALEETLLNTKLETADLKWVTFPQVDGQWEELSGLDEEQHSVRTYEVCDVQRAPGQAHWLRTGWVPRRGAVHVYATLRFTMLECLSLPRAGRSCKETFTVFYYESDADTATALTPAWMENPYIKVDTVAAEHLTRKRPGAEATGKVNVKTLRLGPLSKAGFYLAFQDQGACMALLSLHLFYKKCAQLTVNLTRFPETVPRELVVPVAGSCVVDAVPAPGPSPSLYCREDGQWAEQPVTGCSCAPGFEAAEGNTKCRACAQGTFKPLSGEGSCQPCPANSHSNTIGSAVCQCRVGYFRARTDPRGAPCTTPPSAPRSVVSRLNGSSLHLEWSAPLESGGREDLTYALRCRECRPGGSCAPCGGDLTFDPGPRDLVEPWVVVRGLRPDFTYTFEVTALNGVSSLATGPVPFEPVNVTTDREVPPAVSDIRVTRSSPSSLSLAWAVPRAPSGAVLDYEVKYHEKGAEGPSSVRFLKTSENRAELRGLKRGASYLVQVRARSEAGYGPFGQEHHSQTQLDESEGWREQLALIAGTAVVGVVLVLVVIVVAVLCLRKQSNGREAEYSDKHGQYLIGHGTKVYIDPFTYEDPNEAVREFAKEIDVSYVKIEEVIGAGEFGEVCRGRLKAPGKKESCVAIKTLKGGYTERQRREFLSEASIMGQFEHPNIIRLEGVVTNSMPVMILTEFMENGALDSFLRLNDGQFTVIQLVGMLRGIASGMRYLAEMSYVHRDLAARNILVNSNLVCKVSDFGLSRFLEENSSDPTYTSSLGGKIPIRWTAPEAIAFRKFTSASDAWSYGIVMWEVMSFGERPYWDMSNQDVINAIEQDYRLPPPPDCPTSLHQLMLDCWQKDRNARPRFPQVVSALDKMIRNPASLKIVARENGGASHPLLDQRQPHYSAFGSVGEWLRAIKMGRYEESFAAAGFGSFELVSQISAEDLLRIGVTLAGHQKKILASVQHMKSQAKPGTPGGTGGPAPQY
Smad3 FoxH1 inh = inhibitors of human Smad3 transcription factor binding; TR-FRET Smad3/Dy647-FoxH1 peptide binding, europium anti-His; inhibition, % at 25 µM; hit rate 0.29% among 88,000; AID 630;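 active = compounds that reduce the energy-transfer binding signal between the protein and its labelled peptide by more than half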;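 note: 0% = Smad3 plus labelled peptide maximal FRET and 100% = peptide-only background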
HIV Rev-RRE inh = inhibitors of HIV-1 Rev-RRE RNA interaction. P05866. Rev peptide-RRE RNA binding, FRET. inhibition, % at 8 µM. hit rate 0.79% among 97,000. AID 704;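 active = inhibition above the screen-wide mean plus 3 SD, cut at about 35% in these data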;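 note: 0% = median DMSO wells and 100% = median Neomycin B control wells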
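assay system = Cy5-tagged RRE RNA duplex with fluorescein-tagged Rev peptide | incubation = 5 + 15 min at 25 °C | also added = labelled Rev peptide | measure = % inhibition of FRET ratio versus controls | benchmarks = DMSO wells as 0% and neomycin B wells as 100% inhibition | measured by = FRET fluorescence readout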
Active calls of the source: *; / = no result shown; [ ] = remark or other dose. Compounds with a hit are over-represented: about 1.3% of the library has one in this group of screens.

SMILES	Mac1 fbg enh	CD11b adhes inh	Phagocyt inh	EphB4 antag	Smad3 FoxH1 inh	HIV Rev-RRE inh
Nc1cccc2cc(S(=O)(=O)Nc3ccc(C(=O)O)cc3)ccc12	/	/	/	/	10.3	/
COC(=O)c1ccc(NC(=O)CN2CCN(c3ccc(Cl)cc3)CC2)cc1	1.3	-1.1	0.4	/	3.7	/
O=C(O)c1ccc(/C=N/N=C2c3ccccc3-c3ccccc32)cc1	/	/	/	/	10.5	/
Nc1nc(SCc2ccc(Cl)cc2)[nH]c(=O)c1-c1ccccc1	/	/	/	2.2	2.5	2.5
N#C/C(=C(/O)C(Cl)c1ccccc1)c1nc2ccccc2s1 (centres undefined)	-5.2	8.0	-0.1	9.3	/	15.9
N#CC1=C(N)C(C#N)(C#N)[C@H](c2c(F)cccc2F)[C@H]2CC3(CC=C12)OCCO3	-3.2	30.5	2.6	-1.3	-6.9	55.9*
O=C(c1ccco1)[C@@H]1[C@@H]2C(=O)N(c3ccccc3)C(=O)[C@@H]2C2c3ccccc3C=CN21 (some centres undefined)	6.2	0.0	-5.0	-4.1	/	33.9
CCOC(=O)c1ccccc1NC(=O)CSc1nc2ccccc2o1	0.4	0.3	-0.6	/	-1.4	/
Fc1ccc(C2=CC(c3ccc(Br)o3)n3ncnc3N2)cc1 (centres undefined)	/	/	-0.1	/	/	/
Nc1nc(N)c(N=Nc2ccc(C(=O)O)c(O)c2)c(N)n1	/	/	/	/	54.9*	/
Cc1cccc(CSc2nc(N)c(C#N)c(-c3cccs3)c2C#N)c1	/	/	/	17.1*	-1.8	16.7
O=C1C[C@H]2C(=O)[C@@H]1[C@@H](C(=O)O)[C@H]2C(=O)O	/	/	/	/	-7.9	/
Cn1c(=O)c2c(ncn2CC(O)CO)n(C)c1=O (centres undefined)	/	/	/	/	-2.7	/
Nc1[nH]c(=S)[nH]c(=O)c1-c1ccccc1	/	/	-1.2	-1.0	4.2	138.6*[fluorescence artefact?]
COc1cc(N2CCCC2)c(OC)cc1/C=C(/C#N)c1cccc(F)c1	2.4	9.4	-0.1	6.9	8.7	117.2*[fluorescence artefact?]
O=C(NC1CCSC1=O)c1ccc(Cl)cc1 (centres undefined)	-2.2	-8.2	-2.2	-5.7	-3.3	4.1
Cc1ccc(-c2noc(C3CCCN(S(=O)(=O)c4ccc5ccccc5c4)C3)n2)o1 (centres undefined)	53.3*	8.4	-0.3	7.1	9.6	7.6
O=C(O)c1cc(N=Nc2ccc([N+](=O)[O-])cc2)ccc1O	/	/	/	/	8.4	/
C=CCN1C(=O)/C(=C/c2ccc(OCC(=O)O)cc2)S/C1=N/c1nccs1	/	/	8.8	/	/	/
CN1C2C=C3C(C#N)=C(N)C(C#N)(C#N)[C@H](c4c(F)cccc4F)[C@H]3C1CC2 (some centres undefined)	-2.2	14.7	3.5	-0.7	10.9	6.0
CN(C)c1ccc(C=C2C(=O)OC(C)(C(C)(C)C)OC2=O)cc1 (centres undefined)	-2.0	-0.9	-0.7	-3.7	/	63.5*
COC(=O)/C=c1/s/c(=C(/C#N)C(=O)N2CCCCC2)n(-c2ccccc2)c1=O	1.1	6.9	-5.2	/	-5.7	/
CCOC(=O)Cn1c(C(F)(F)F)nc2nc(Cl)c(Cl)nc21	/	/	/	/	55.8*	/
Cn1cccc1/C=C1\CC(C(C)(C)C)C/C(=C\c2cccn2C)C1=O (centres undefined)	-0.1	2.8	1.0	2.6	16.7	124.8*[fluorescence artefact?]
Brc1ccc(C2=CC(c3cccs3)n3ncnc3N2)cc1 (centres undefined)	/	/	/	5.9	-0.6	134.8*[fluorescence artefact?]
SMILES	Mac1 fbg enh	CD11b adhes inh	Phagocyt inh	EphB4 antag	Smad3 FoxH1 inh	HIV Rev-RRE inh
Cn1c(N)c(C(=O)c2ccccc2)c(=O)n(C)c1=O	0.5	0.9	-0.4	1.2	/	10.5
Cc1c(NC(=O)COC(=O)C(c2ccc(Cl)cc2)C(C)C)c(=O)n(-c2ccccc2)n1C (centres undefined)	1.6	3.5	0.7	16.9*	/	2.6
Cc1ccc(N2C(=O)CS/C2=C(\C(Cl)=C(Cl)Cl)[N+](=O)[O-])cc1	-3.7	-2.7	-0.1	-1.4	52.2*	11.6
COc1cccc(C(C#N)N2CCOCC2)c1 (centres undefined)	1.6	-28.4	-1.0	22.4*	9.9	13.6
CC1=Nc2ccccc2/C1=C\c1nc(-c2ccc(F)cc2)oc1O	-1.4	-34.3	-1.0	15.4*	-1.5	52.2*
O=C(O)c1c[nH]c2c(ccc3[nH]cc(C(=O)O)c(=O)c32)c1=O	/	/	/	/	92.7*	/
Cn1c(=O)c2c(ncn2CN2CCN(Cn3cnc4c3c(=O)n(C)c(=O)n4C)CC2)n(C)c1=O	/	/	/	/	97.6*	/
Cc1noc(C)c1COc1ccc(C(=O)OCC(=O)NC23CC4CC(CC(C4)C2)C3)cc1	0.7	55.9*	-1.6	6.9	-8.8	6.6
O=C1[C@@H]2[C@H](C(=O)N1CN1CCOCC1)[C@H]1[C@@H]3C=C[C@@H]([C@@H]4C(=O)N(CN5CCOCC5)C(=O)[C@@H]34)[C@@H]21	/	/	/	/	-0.5	/
N=C(N)SCCCN	/	/	/	/	-16.2	/
COc1ccc(N2C(=O)[C@@H]3[C@H](C2=O)[C@H]2c4ccccc4C=CN2[C@@H]3C(=O)Nc2ccccc2)cc1	0.2	13.7	-0.7	7.0	-4.4	118.6*[fluorescence artefact?]
CCOc1ccc2noc3c2c1C(=O)c1ccccc1-3	3.9	0.4	-0.5	2.1	/	132.8*[fluorescence artefact?]
C=CCN1C(=O)/C(=C/c2ccc(N(C)C)cc2)S/C1=N\c1nnc(CC)s1	37.8	-10.5	-0.5	-1.7	-11.8	131.5*[fluorescence artefact?]
CCC(C(=O)OCC(=O)Nc1c(C)n(C)n(-c2ccccc2)c1=O)c1ccccc1 (centres undefined)	3.3	-20.5	-4.9	-0.2	1.7	6.2
Cc1ccc(-c2nc(-c3ccccc3)no2)c(Cl)c1	-10.0	104.2*	0.2	-5.5	-3.9	22.3
COc1cc(C(C#N)N2CCOCC2)ccc1O (centres undefined)	0.2	15.4	-0.3	6.5	1.1	1.4
O=C(c1ccccc1)[C@H](Nc1ccc2ccccc2c1)c1ccccc1	/	/	/	/	-0.9	/
Cc1cnc(-c2nnc(N(C)C(=O)c3cnccn3)s2)cn1	/	/	/	/	-1.5	/
Cc1noc(C)c1COc1ccc(C(=O)OCC(=O)NC2CCCCC2C)cc1 (centres undefined)	-3.1	7.0	0.2	-3.3	16.5	11.5
[O-][n+]1c(CN2CCCCC2)nc2cccc3c2c1-c1ccccc1-3	/	/	/	/	-10.1	/
Cc1c(C(=O)NC2CCCc3ccccc32)oc2ccc(S(=O)(=O)N3CCOCC3)cc12 (centres undefined)	56.6*	8.5	4.4	-9.4	-8.8	-4.3
